ChEMBL document CHEMBL5724801, “EUbOPEN Chemogenomics Library - Multiplex” (2024)
Where “and” joins values, the source holds several entries; their conditions need not be identical. Equal values may be shown once.

Test system: HEK-293T
Assay: Multiplex assay against HEK293T
Assay type: toxicity, cell-based
Conditions: human
How it was run: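 At seeding, live cells were stained with Hoechst33342, BioTracker Green Microtubule Cytoskeleton Dye, MitoTracker Red and Annexin V Alexa Fluor 680. After compound addition they were imaged on a CQ1 microscope at 37°C and 5% CO2, and CellPathfinder machine-learning gating sorted them into Hoechst high-intensity objects or normal cells, with normal cells further split into healthy, pyknosed or fragmented nuclei and pyknosed cells into mitotic or apoptotic. Tubulin, mitochondrial-mass and membrane-permeability phenotypes are given as per cents of cells with healthy nuclei.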

[1] = 12 h, 1 µM, compound concentration 1 uM
[2] = 12 h, 10 µM, compound concentration 10 uM
[3] = 24 h, 1 µM, compound concentration 1 uM
[4] = 24 h, 10 µM, compound concentration 10 uM
[5] = 48 h, 1 µM, compound concentration 1 uM
[6] = 48 h, 10 µM, compound concentration 10 uM

## CCn1c(-c2nonc2N)nc2c(C#CC(C)(C)O)ncc(OCC3CCCNC3)c21 (centres undefined)
[1]
  Population Apoptotic (%): 10.29% and 11.11%
  Population Fragmented Nuclei (%): 2.35% and 5.52%
  Population Hoechst High Intensity Objects (%): 0.29% and 0%
  Population Membrane Permeable-Phenotype (%): 0%
  Population Mitochondria Different-Phenotype (%): 31.65% and 45.45%
  Population Mitotic Cells (%): 89.71% and 88.89%
  Population Normal (%): 99.71% and 100%
  Population Pyknosed Nuclei (%): 51.32% and 86.9%
  Total Cell Count: 342 and 145
[2]
  Population Apoptotic (%): 15.66% and 20.38%
  Population Fragmented Nuclei (%): 0.98% and 2.91%
  Population Hoechst High Intensity Objects (%): 1.92% and 0%
  Population Membrane Permeable-Phenotype (%): 0%
  Population Mitochondria Different-Phenotype (%): 33.96% and 20%
  Population Mitotic Cells (%): 84.34% and 79.62%
  Population Normal (%): 98.08% and 100%
  Population Pyknosed Nuclei (%): 64.5% and 91.28%
  Population Tubulin-Different-Phenotype (%): 48.11% and 40%
  Total Cell Count: 313 and 172
[3]
  Population Apoptotic (%): 27.07% and 20.59%
  Population Fragmented Nuclei (%): 1.2% and 4.2%
  Population Healthy Nuclei (%): 58.73% and 24.48%
  Population Hoechst High Intensity Objects (%): 0.3% and 0%
  Population Membrane Permeable-Phenotype (%): 1.54% and 0%
  Population Mitochondria Different-Phenotype (%): 34.87% and 20%
  Population Mitotic Cells (%): 72.93% and 79.41%
  Population Normal (%): 99.7% and 100%
  Population Pyknosed Nuclei (%): 40.06% and 71.33%
  Total Cell Count: 333 and 143
[4]
  Population Apoptotic (%): 43.87% and 34.93%
  Population Fragmented Nuclei (%): 1.02% and 3.07%
  Population Hoechst High Intensity Objects (%): 1.01% and 0%
  Population Membrane Permeable-Phenotype (%): 0%
  Population Mitochondria Different-Phenotype (%): 55.56% and 50%
  Population Mitotic Cells (%): 56.13% and 65.07%
  Population Normal (%): 98.99% and 100%
  Population Pyknosed Nuclei (%): 52.9% and 89.57%
  Population Tubulin-Different-Phenotype (%): 82.22% and 41.67%
  Total Cell Count: 296 and 163
[5]
  Population Apoptotic (%): 16.67% and 24.05%
  Population Fragmented Nuclei (%): 1.43% and 3.95%
  Population Healthy Nuclei (%): 81.46% and 51.41%
  Population Hoechst High Intensity Objects (%): 0.32% and 0.56%
  Population Membrane Permeable-Phenotype (%): 3.89% and 2.2%
  Population Mitochondria Different-Phenotype (%): 59.34% and 63.74%
  Population Mitotic Cells (%): 83.33% and 75.95%
  Population Normal (%): 99.68% and 99.44%
  Population Pyknosed Nuclei (%): 17.12% and 44.63%
[6]
  Population Apoptotic (%): 73.58% and 71.96%
  Population Fragmented Nuclei (%): 1.19% and 2.01%
  Population Healthy Nuclei (%): 56.75% and 26.17%
  Population Hoechst High Intensity Objects (%): 1.18% and 0%
  Population Membrane Permeable-Phenotype (%): 2.8% and 0%
  Population Mitochondria Different-Phenotype (%): 97.2% and 92.31%
  Population Mitotic Cells (%): 26.42% and 28.04%
  Population Normal (%): 98.82% and 100%
  Population Pyknosed Nuclei (%): 42.06% and 71.81%
  Population Tubulin-Different-Phenotype (%): 70.63% and 92.31%
  Total Cell Count: 255 and 149

## NC1=NC(=O)/C(=C2\CCNC(=O)c3[nH]c4ccccc4c32)N1
[1]
  Population Apoptotic (%): 13.33% and 11.21%
  Population Fragmented Nuclei (%): 2.11% and 2.19%
  Population Hoechst High Intensity Objects (%): 0.52% and 0%
  Population Membrane Permeable-Phenotype (%): 0.85% and 3.7%
  Population Mitotic Cells (%): 86.67% and 88.79%
  Population Normal (%): 99.48% and 100%
  Population Pyknosed Nuclei (%): 35.62% and 78.1%
  Total Cell Count: 381 and 137
[2]
  Population Apoptotic (%): 8.93% and 12.5%
  Population Fragmented Nuclei (%): 2.8% and 2.1%
  Population Hoechst High Intensity Objects (%): 0%
  Population Membrane Permeable-Phenotype (%): 1% and 0%
  Population Mitochondria Different-Phenotype (%): 33.83% and 15%
  Population Mitotic Cells (%): 91.07% and 87.5%
  Population Normal (%): 100%
  Population Pyknosed Nuclei (%): 34.78% and 83.92%
  Total Cell Count: 322 and 143
[3]
  Population Apoptotic (%): 12% and 13.98%
  Population Fragmented Nuclei (%): 1.99% and 1.92%
  Population Healthy Nuclei (%): 77.28% and 38.46%
  Population Hoechst High Intensity Objects (%): 0%
  Population Membrane Permeable-Phenotype (%): 0.86% and 3.33%
  Population Mitochondria Different-Phenotype (%): 12.45% and 11.67%
  Population Mitotic Cells (%): 88% and 86.02%
  Population Normal (%): 100%
  Population Pyknosed Nuclei (%): 20.73% and 59.62%
  Population Tubulin-Different-Phenotype (%): 11.37% and 1.67%
[4]
  Population Apoptotic (%): 14.91% and 16%
  Population Fragmented Nuclei (%): 1.32% and 5.13%
  Population Healthy Nuclei (%): 73.68% and 30.77%
  Population Hoechst High Intensity Objects (%): 0%
  Population Membrane Permeable-Phenotype (%): 0.89% and 6.25%
  Population Mitochondria Different-Phenotype (%): 13.69% and 18.75%
  Population Mitotic Cells (%): 85.09% and 84%
  Population Normal (%): 100%
  Population Pyknosed Nuclei (%): 25% and 64.1%
  Population Tubulin-Different-Phenotype (%): 10.42% and 4.17%
  Total Cell Count: 456 and 156
[5]
  Population Apoptotic (%): 9.77% and 15.52%
  Population Fragmented Nuclei (%): 3.77% and 1.5%
  Population Healthy Nuclei (%): 86.2% and 69.5%
  Population Hoechst High Intensity Objects (%): 0.08% and 0%
  Population Membrane Permeable-Phenotype (%): 3.85% and 3.6%
  Population Mitochondria Different-Phenotype (%): 10.94% and 10.79%
  Population Mitotic Cells (%): 90.23% and 84.48%
  Population Normal (%): 99.92% and 100%
  Population Pyknosed Nuclei (%): 10.03% and 29%
[6]
  Population Apoptotic (%): 6.19% and 12.05%
  Population Fragmented Nuclei (%): 2.47% and 2.35%
  Population Healthy Nuclei (%): 85.57% and 58.69%
  Population Hoechst High Intensity Objects (%): 0.25% and 0.93%
  Population Membrane Permeable-Phenotype (%): 2.16% and 0.8%
  Population Mitochondria Different-Phenotype (%): 22.48% and 16.8%
  Population Mitotic Cells (%): 93.81% and 87.95%
  Population Normal (%): 99.75% and 99.07%
